Assay results reported in ChEMBL document CHEMBL1177718, “Phosphoramidate ProTides of 2'-C-methylguanosine as highly potent inhibitors of hepatitis C virus. Study of their in vitro and in vivo properties” (J Med Chem, 2010).

Tests used:
[1] = Metabolic stability in dog intestine S9 fraction assessed as compound remaining at 10 uM after 60 mins by HPLC analysis in absence of NADP; type: ADME, tissue-based, Canis lupus familiaris; settings: read-out: Stability
Outline: (§1)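 Liver or intestinal S9 at final 1 mg/mL in 50 mM potassium phosphate, with or without NADPH-regenerating system (1.3 mM NADP, 3.3 mM glucose-6-phosphate, 0.4 U/mL G6PDH, 3.3 mM MgCl₂); 10 min preincubation at 37 °C; compound at final 10 μM; samples at start and 60 min quenched in cold acetonitrile, centrifuged, HPLC; % parent remaining.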

[2] = Metabolic stability in human intestine S9 fraction assessed as compound remaining at 10 uM after 60 mins by HPLC analysis in presence of NADP; type: ADME, tissue-based; settings: read-out: Stability; outline: as §1
[3] = Metabolic stability in human intestine S9 fraction assessed as compound remaining at 10 uM after 60 mins by HPLC analysis in absence of NADP; type: ADME, tissue-based; settings: read-out: Stability; outline: as §1
[4] = Metabolic stability in dog intestine S9 fraction assessed as compound remaining at 10 uM after 60 mins by HPLC analysis in presence of NADP; type: ADME, tissue-based, Canis lupus familiaris; settings: read-out: Stability; outline: as §1
[5] = Metabolic stability in dog liver S9 fraction assessed as compound remaining at 10 uM after 60 mins by HPLC analysis in absence of NADP; type: ADME, subcellular, Canis lupus familiaris; settings: read-out: Stability; outline: as §1
[6] = Metabolic stability in dog liver S9 fraction assessed as compound remaining at 10 uM after 60 mins by HPLC analysis in presence of NADP; type: ADME, subcellular, Canis lupus familiaris; settings: read-out: Stability; outline: as §1
[7] = Metabolic stability in mouse plasma assessed as compound remaining at 1 ug/ml after 30 mins; type: ADME, cell-free; settings: read-out: Stability
[8] = Cytotoxicity against human HuH7 cells after 72 hrs by celltiter-glo assay; type: cell-based, Huh-7
Outline: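 Replicon 1b Huh7 cells seeded 2 × 10⁴/well; after 24 h, 11 serial 2× dilutions from 100 μM (three repeats each) with no-compound control; 72 h at 37 °C, CO₂, log-phase growth; viability by CellTiter-Glo luminescence; CC₅₀ = concentration giving 50% signal.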

Hepatitis C virus = test: Antiviral activity against HCV1b infected in human HuH7 cells assessed as inhibition of viral replication after 48 hrs by luciferase reporter gene assay; type: functional, organism-based, Hepacivirus hominis; settings: genotype 1b, Huh-7, 48 h
Outline: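 Huh7 cells carrying genotype 1b bicistronic subgenomic replicon, seeded 2 × 10⁴/well without G-418; compounds added 18-24 h later, 48 h exposure; 3× or 4× serial dilutions over 0.0001-10 μM in triplicate/quadruplicate; Renilla luciferase read-out versus untreated cells; EC₅₀ by four-parameter sigmoidal nonlinear regression; at least three independent assays.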

[9] = Metabolic stability in human liver S9 fraction assessed as compound remaining at 10 uM after 60 mins by HPLC analysis in absence of NADP; type: ADME, subcellular; settings: read-out: Stability; outline: as §1
[10] = Metabolic stability in human liver S9 fraction assessed as compound remaining at 10 uM after 60 mins by HPLC analysis in presence of NADP; type: ADME, subcellular; settings: read-out: Stability; outline: as §1
[11] = Metabolic stability in mouse plasma assessed as compound remaining at 1 ug/ml after 4 hrs; type: ADME, cell-free; settings: read-out: Stability
[12] = Metabolic stability in rat plasma assessed as compound remaining at 1 ug/ml after 4 hrs; type: ADME, cell-free; settings: read-out: Stability
Outline: (§2)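 Duplicate incubations; compound at final 1 μg/mL in plasma preincubated and kept at […]; samples taken at 30 or 240 min, quenched with ice-cold acetonitrile, centrifuged, supernatant diluted with water; parent quantified by LC-MS/MS (Polar-RP column, formic acid water/acetonitrile gradient, positive ion mode); % remaining reported.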

[13] = Metabolic stability in dog plasma assessed as compound remaining at 1 ug/ml after 4 hrs; type: ADME, cell-free, Canis lupus familiaris; settings: read-out: Stability; outline: as §2
[14] = Metabolic stability in cynomolgus monkey plasma assessed as compound remaining at 1 ug/ml after 4 hrs; type: ADME, cell-free, Macaca fascicularis; settings: read-out: Stability; outline: as §2
[15] = Metabolic stability in rat plasma assessed as compound remaining at 1 ug/ml after 30 mins; type: ADME, cell-free; settings: read-out: Stability; outline: as §2
[16] = Metabolic stability in dog plasma assessed as compound remaining at 1 ug/ml after 30 mins; type: ADME, cell-free, Canis lupus familiaris; settings: read-out: Stability; outline: as §2
[17] = Metabolic stability in cynomolgus monkey plasma assessed as compound remaining at 1 ug/ml after 30 mins; type: ADME, cell-free, Macaca fascicularis; settings: read-out: Stability; outline: as §2
Homo sapiens [18] = organism: Homo sapiens; test: Metabolic stability in human plasma assessed as compound remaining at 1 ug/ml after 4 hrs
Homo sapiens [19] = organism: Homo sapiens; test: Metabolic stability in human plasma assessed as compound remaining at 1 ug/ml after 30 mins
Plasma = test: Dose normalized AUC in ICR mouse plasma at 50 mg/kg, po by LC-MS/MS analysis; type: ADME, organism-based; design: dose 50 mg/kg, route oral; settings: in vivo
[20] = Cmax in ICR mouse plasma at 50 mg/kg, po by LC-MS/MS analysis; type: ADME, organism-based; design: dose 50 mg/kg, route oral

| SMILES | remaining at 0.5 h, 1 ug/ml [7] | CC50 at 72 h [8] | EC50 (Hepatitis C virus) | remaining at 4 h, 1 ug/ml [11] | remaining at 4 h, 1 ug/ml [12] | remaining at 4 h, 1 ug/ml [13] | remaining at 4 h, 1 ug/ml [14] | remaining at 0.5 h, 1 ug/ml [15] | remaining at 0.5 h, 1 ug/ml [16] | remaining at 0.5 h, 1 ug/ml [17] | remaining at 4 h, 1 ug/ml (Homo sapiens [18]) | remaining at 0.5 h, 1 ug/ml (Homo sapiens [19]) | also measured |
| --- | --- | --- | --- | --- | --- | --- | --- | --- | --- | --- | --- | --- | --- |
| COC(=O)[C@H](C)NP(=O)(OC[C@H]1O[C@@H](n2cnc3c(=O)[nH]c(N)nc32)[C@](C)(O)[C@@H]1O)Oc1cccc2ccccc12 (stereo not given in full) | 1.7% | > 50000 nM | 210 nM |  |  |  |  |  |  |  |  |  | remaining at 1 h, 10 µM [1]: 54%; remaining at 1 h, 10 µM [2]: 60%; remaining at 1 h, 10 µM [3]: 63%; remaining at 1 h, 10 µM [4]: 50%; remaining at 1 h, 10 µM [5]: 85%; remaining at 1 h, 10 µM [6]: 67%; remaining at 1 h, 10 µM [9]: 40%; remaining at 1 h, 10 µM [10]: 20% |
| CC(OC(=O)[C@H](C)NP(=O)(OC[C@H]1O[C@@H](n2cnc3c(=O)[nH]c(N)nc32)[C@](C)(O)[C@@H]1O)Oc1cccc2ccccc12)c1ccccc1 (mixture of isomers) | 2.2% | > 100000 nM | 95 nM | 0% | 0.3% | 93% | 88% | 0.7% | 97% | 100% | 86% | 86% |  |
| C[C@H](NP(=O)(OC[C@H]1O[C@@H](n2cnc3c(=O)[nH]c(N)nc32)[C@](C)(O)[C@@H]1O)Oc1cccc2ccccc12)C(=O)OC1CCCC1 (stereo not given in full) |  | > 100000 nM | 70 nM |  |  |  |  |  |  |  |  |  |  |
| CC(C)(NP(=O)(OC[C@H]1O[C@@H](n2cnc3c(=O)[nH]c(N)nc32)[C@](C)(O)[C@@H]1O)Oc1cccc2ccccc12)C(=O)OCc1ccccc1 (stereo not given in full) | 0% |  | 1500 nM | 0% | 0% | 100% | 83% | 0% | 100% | 92% | 41% | 100% |  |
| CCCCOC(=O)[C@H](C)NP(=O)(OC[C@H]1O[C@@H](n2cnc3c(=O)[nH]c(N)nc32)[C@](C)(O)[C@@H]1O)Oc1cccc2ccccc12 (stereo not given in full) | 0% | > 100000 nM | 100 nM | 0% | 0% | 90% | 81% | 0.4% | 95% | 98% | 97% | 100% |  |
| Cc1ccccc1COC(=O)[C@@H](NP(=O)(OC[C@H]1O[C@@H](n2cnc3c(=O)[nH]c(N)nc32)[C@](C)(O)[C@@H]1O)Oc1cccc2ccccc12)C(C)C (stereo not given in full) | 67% | > 100000 nM | 1000 nM |  |  |  |  |  | 100% |  |  | 100% | AUC (Plasma): 52 ng·h/mL; Cmax [20]: 668 ng/mL |
| C[C@H](NP(=O)(OC[C@H]1O[C@@H](n2cnc3c(=O)[nH]c(N)nc32)[C@](C)(O)[C@@H]1O)Oc1cccc2ccccc12)C(=O)OCCCc1ccccc1 (stereo not given in full) |  | > 100000 nM | 170 nM |  |  |  |  |  |  |  |  |  |  |
| C[C@H](NP(=O)(OC[C@H]1O[C@@H](n2cnc3c(=O)[nH]c(N)nc32)[C@](C)(O)[C@@H]1O)Oc1cccc2ccccc12)C(=O)OCCc1ccccc1 (stereo not given in full) |  | > 100000 nM | 90 nM |  |  |  |  |  |  |  |  |  |  |
| CC(OC(=O)[C@@H](NP(=O)(OC[C@H]1O[C@@H](n2cnc3c(=O)[nH]c(N)nc32)[C@](C)(O)[C@@H]1O)Oc1cccc2ccccc12)C(C)C)c1ccccc1 (stereo not given in full) | 100% |  | > 3000 nM |  |  |  |  |  | 100% |  |  | 97% |  |
| CSCC[C@H](NP(=O)(OC[C@H]1O[C@@H](n2cnc3c(=O)[nH]c(N)nc32)[C@](C)(O)[C@@H]1O)Oc1cccc2ccccc12)C(=O)OC(C)C (stereo not given in full) | 76% | > 100000 nM | 340 nM | 32% | 0.5% | 100% | 93% | 2.3% | 100% | 96% |  |  |  |
| CC(C)[C@H](NP(=O)(OC[C@H]1O[C@@H](n2cnc3c(=O)[nH]c(N)nc32)[C@](C)(O)[C@@H]1O)Oc1cccc2ccccc12)C(=O)OCc1cccc(Cl)c1 (stereo not given in full) | 79% |  | 680 nM |  |  |  |  |  | 90% |  |  | 100% | AUC (Plasma): > 33 ng·h/mL; Cmax [20]: 388 ng/mL |
| CC(C)[C@H](NP(=O)(OC[C@H]1O[C@@H](n2cnc3c(=O)[nH]c(N)nc32)[C@](C)(O)[C@@H]1O)Oc1ccc2ccccc2c1)C(=O)OCc1ccccc1 (stereo not given in full) | 99% | > 100000 nM | 1700 nM | 76% | 22% | 99% | 95% | 49% | 95% | 100% | 100% | 93% |  |
| CC(C)[C@@H](NP(=O)(OC[C@H]1O[C@@H](n2cnc3c(=O)[nH]c(N)nc32)[C@](C)(O)[C@@H]1O)Oc1cccc2ccccc12)C(=O)OCc1ccccc1 (stereo not given in full) | 51% | > 100000 nM | > 3000 nM | 8% | 56% | 61% | 80% | 82% | 69% | 68% | 82% | 70% |  |
| CC(C)[C@H](NP(=O)(OC[C@H]1O[C@@H](n2cnc3c(=O)[nH]c(N)nc32)[C@](C)(O)[C@@H]1O)Oc1cccc2ccccc12)C(=O)OCCc1ccccc1 (stereo not given in full) |  | > 100000 nM | 1700 nM |  |  |  |  |  |  |  |  |  |  |
| C[C@H](NP(=O)(OC[C@H]1O[C@@H](n2cnc3c(=O)[nH]c(N)nc32)[C@](C)(O)[C@@H]1O)Oc1cccc2ccccc12)C(=O)OC1CCCCC1 (stereo not given in full) | 2.9% | > 100000 nM | 45 nM | 0% | 0.5% | 100% | 100% | 2.5% | 100% | 100% | 100% | 100% |  |
| COC(=O)[C@H](CCSC)NP(=O)(OC[C@H]1O[C@@H](n2cnc3c(=O)[nH]c(N)nc32)[C@](C)(O)[C@@H]1O)Oc1cccc2ccccc12 (stereo not given in full) | 76% | > 100000 nM | 280 nM |  |  |  |  |  |  |  |  |  | remaining at 1 h, 10 µM [2]: 42%; remaining at 1 h, 10 µM [3]: 27%; remaining at 1 h, 10 µM [4]: 56%; remaining at 1 h, 10 µM [5]: 57%; remaining at 1 h, 10 µM [6]: 40%; remaining at 1 h, 10 µM [9]: 14%; remaining at 1 h, 10 µM [10]: 3% |
| CCCCCOC(=O)[C@H](C)NP(=O)(OC[C@H]1O[C@@H](n2cnc3c(=O)[nH]c(N)nc32)[C@](C)(O)[C@@H]1O)Oc1cccc2ccccc12 (stereo not given in full) | 0% |  | 91 nM | 0% | 0% | 98% | 94% | 0% | 98% | 94% | 96% | 100% |  |
| CC(C)[C@H](NP(=O)(OC[C@H]1O[C@@H](n2cnc3c(=O)[nH]c(N)nc32)[C@](C)(O)[C@@H]1O)Oc1cccc2ccccc12)C(=O)OCC(C)(C)C (stereo not given in full) | 77% | > 100000 nM | 1500 nM |  |  |  |  |  | 79% |  |  | 91% | AUC (Plasma): > 45 ng·h/mL; Cmax [20]: 652 ng/mL |
